Compound activity from PubChem.
AHR act: AHR activators, primary screen, cell-based, luminescence, luciferase reporter, human. Aryl hydrocarbon receptor (Homo sapiens), P35869. AHR-responsive luciferase reporter cells. activation, % at 5 µM. actives 2.5% (n = 320,000); in the data active means activation above about 47%;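 further: 0% = vehicle wells and 100% = reference agonist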
ABCB6 inh 2: ABCB6 transporter inhibitors, primary screen, K562-ABCB6 cells, flow cytometry, MLPCN library; K562-ABCB6 porphyrin accumulation, 1 h; hits give low values; actives 0.19% (n = 360,000); fluorescence ratio to DMSO, % at 10 µM; ATP-binding cassette sub-family B member 6 (Homo sapiens), Q9NP58;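 active means fluorescence ratio to DMSO below 75%, the collection mean minus 3 SD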;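 further: signal is porphyrin accumulated inside mitochondria; 100% equals median channel fluorescence of DMSO control wells; lower ratio means ABCB6 inhibition with less porphyrin fluorescence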
Target sequence (Q9NP58 whole entry, looked up): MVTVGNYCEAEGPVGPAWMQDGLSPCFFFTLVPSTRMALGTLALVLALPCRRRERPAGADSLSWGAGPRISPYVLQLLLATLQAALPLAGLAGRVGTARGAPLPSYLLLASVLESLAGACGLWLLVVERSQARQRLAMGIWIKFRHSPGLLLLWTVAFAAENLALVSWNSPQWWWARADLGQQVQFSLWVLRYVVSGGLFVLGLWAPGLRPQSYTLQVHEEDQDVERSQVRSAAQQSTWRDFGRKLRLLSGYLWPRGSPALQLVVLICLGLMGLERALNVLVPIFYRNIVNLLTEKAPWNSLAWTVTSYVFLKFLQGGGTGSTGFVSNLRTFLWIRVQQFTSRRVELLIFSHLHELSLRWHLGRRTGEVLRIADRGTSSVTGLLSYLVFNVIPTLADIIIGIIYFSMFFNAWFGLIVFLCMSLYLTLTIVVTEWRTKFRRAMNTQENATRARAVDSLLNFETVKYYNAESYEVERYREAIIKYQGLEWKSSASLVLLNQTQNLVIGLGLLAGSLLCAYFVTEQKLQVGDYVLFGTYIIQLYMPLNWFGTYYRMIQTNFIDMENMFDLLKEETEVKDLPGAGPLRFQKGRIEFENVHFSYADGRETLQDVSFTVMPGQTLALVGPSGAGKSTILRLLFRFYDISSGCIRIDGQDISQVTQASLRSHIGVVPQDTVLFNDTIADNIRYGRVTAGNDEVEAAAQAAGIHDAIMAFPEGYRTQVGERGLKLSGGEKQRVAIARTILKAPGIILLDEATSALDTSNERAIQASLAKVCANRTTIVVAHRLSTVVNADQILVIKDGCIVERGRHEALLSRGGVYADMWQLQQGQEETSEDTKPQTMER
STAT3 activator: IL-6 driven STAT3 reporter potentiators, primary screen, U3A cells, luciferase, luminescence, MLSCN library; actives 0.91% (n = 190,000); activation (% of control), % at 5.6 µM; IL-6 STAT3-luciferase reporter; 100% = signal with IL-6 EC80 alone;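 active means activation above the screen-wide mean of compound activation plus 3 SD, cut at about 130% in these data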;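 further: 0% = background luminescence of wells with medium and substrate only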
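Test system: Human STAT1-deficient U3A cells with stable STAT3-luciferase reporter | Also added: Interleukin-6, 33 ng/mL | Timing: Compound pre-incubation 1 h before IL-6, then 6 h stimulation at 37 °C | Technique: Luciferase reporter luminescence | Read-out: Percent of IL-6-only median luminescence | Benchmarks: IL-6-only wells as 100% reference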
FXN GAA850 act: FXN promoter activators, primary screen, cell-based, luciferase luminescence, HEK293 lucGAA850 | activation, % at 6 µM | actives 0.56% (n = 360,000) | HEK293 lucGAA850 FXN promoter luciferase reporter, 24 h; percent of 10 µM SAHA response;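 active means activation above the average of all compounds screened plus 3 SD, cutoff fixed separately per campaign, cut at about 7.5% in these data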;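 further: 0% = DMSO wells and 100% = 10 µM SAHA wells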
GAA30 counter: GAA30 FXN promoter activators, confirmation, counter-screen for GAA850 frataxin promoter activator project, cell-based, luminescence, HEK293, lucGAA30, triplicate | shares compounds with FXN GAA850 act | HEK293 lucGAA30 FXN promoter luciferase, 24 h; DMSO = 0%, 5 µM ipriflavone = 100% | activation, % at 6 µM | actives 66% (n = 1,900);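 active means mean activation above the mean of solvent-only control wells plus 3 SD, cut at about 22% in these data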;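 further: counterscreen of GAA850 promoter hits where activity marks nonselective or luminescence artifacts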
GAA850 confirm: FXN GAA850 promoter activators in reporter cells, confirmation, cell-based, luminescence, HEK293 lucGAA850, triplicate. activation, % at 6 µM. shares compounds with FXN GAA850 act. actives 86% (n = 1,900). HEK293 lucGAA850 FXN promoter luciferase reporter, 24 h; 100% = activation by SAHA;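 active means mean activation above a set limit taken from the primary screen, cut at about 8% in these data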;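 further: 0% = DMSO wells and 100% = 10 µM SAHA wells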
ABCB6 inh CP1: ABCB6 transporter inhibitors, confirmation, K562-ABCB6 cells, flow cytometry, cherry pick 1; 700 tested, under 10 active; shares compounds with ABCB6 inh 2; K562-ABCB6 porphyrin accumulation, 1 h; hits give low values; ratio response (% of DMSO), % at 10 µM;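 active means repeat-averaged ratio response below 75% of DMSO, the collection mean minus 3 SD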;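 further: median porphyrin fluorescence at 575 nm with 488 nm excitation from mitochondria; lower ratio means less porphyrin signal so ABCB6 inhibition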
The depositor's hits bear a star; · = no result shown. Sampled rows, rich in hits. Any-hit rate of the full collection: about 3.3%.

SMILES	AHR act	ABCB6 inh 2	STAT3 activator	FXN GAA850 act	GAA30 counter	GAA850 confirm	others
COc1ccccc1NC(=O)Nc1ccc(Br)cn1	20.0	104.0	109.5	1.9	·	·
CCC(CC)NC(=O)COc1ccc(OC)cc1C=O	-1.0	95.0	108.5	3.0	·	·
CCC(=O)N/C(N)=N/c1nc2ccccc2o1	-1.4	98.0	·	7.8*	113.2*	37.4*
CCC(=O)Nc1ccc(N2CCN(C(=O)c3ccccc3C)CC2)cc1	-0.3	65.0*	99.3	0.1	·	·	ABCB6 inh CP1=98.0
CSC(=S)NN=C(C)c1cccc(C)n1	·	96.0	·	16.4*	-115.2	-33.7
Fc1ccc(-c2ccc(Nc3cccc(F)c3)nn2)cc1	-6.1	98.0	91.2	8.3*	93.3*	30.8*
O=C(COc1ccc(Cl)cc1)NNC(=O)C(=O)NC1CCCCC1	1.5	102.0	·	0.0	·	·
Cc1nn(CCC#N)c(N)c1C1(O)C(=O)Nc2c(Cl)cc(Cl)cc21 (stereo not drawn)	7.1	13.0*	·	-1.1	·	·	ABCB6 inh CP1=96.0
O=C(Nc1cccnc1)C1Cc2c(-c3ccco3)ccnc2O1 (stereo not drawn)	·	74.0*	·	-0.1	·	·	ABCB6 inh CP1=97.0
CN(N=Cc1ccccc1)C(=S)Nc1ccccc1	·	99.0	·	0.1	·	·
O=C(NCCCN1CCOCC1)c1cc(-c2ccc(F)cc2)on1	-6.3	99.0	110.2	9.9*	48.4*	18.2*
COc1ccc(N(C(=O)c2ccco2)C(C(=O)NC2CCCC2)c2cc(OC)c(OC)c(OC)c2)cc1 (stereo not drawn)	0.2	101.0	·	-1.1	·	·
CCSc1nc(C)c(C)c(=O)[nH]1	·	72.0*	·	1.8	·	·	ABCB6 inh CP1=98.0
FC(F)Oc1ccc(N=C2SCC3CCCCN23)cc1 (stereo not drawn)	-4.2	90.0	·	4.2	·	·
O=C(NCc1ccccc1)c1cc(C2COCCN2S(=O)(=O)c2cccs2)on1 (stereo not drawn)	·	96.0	·	-0.2	·	·
CC(C)(C)N1C(=O)[C@H]2[C@@H](c3ccc(Br)cc3)N3C(=O)N(c4cccc(Br)c4)C(=O)[C@@]3(Cc3ccccc3)[C@H]2C1=O	-0.7	97.0	·	14.7*	13.9	11.2*
Fc1ccc(CSc2ncnc3scc(-c4ccccc4)c23)cc1	2.2	99.0	109.9	8.9*	22.1*	13.7*
CC(=O)Nc1ccc(-c2ccnc3c2CC(C(=O)Nc2ccccc2)O3)cc1 (stereo not drawn)	·	101.0	·	-7.8	·	·	ABCB6 inh CP1=95.0
O=C1[C@H]2[C@@H](c3ccc(Cl)cc3)N3C(=O)N(c4cccc(Cl)c4)C(=O)[C@@]3(Cc3ccc(Cl)cc3)[C@H]2C(=O)N1C1CCCCC1	3.3	98.0	·	9.6*	22.6*	10.1*
Clc1ccc(N=C2SCC3CCCCN23)cc1 (stereo not drawn)	0.0	87.0	·	8.2*	98.5*	41.8*
O=C(Cc1cccs1)N/N=C\c1ccc([N+](=O)[O-])s1	3.0	99.0	89.9	-0.6	·	·
O=Cc1ccc2ccc3cccnc3c2n1	6.9	115.0	·	0.1	·	·
CCOC(=O)C1=C(COC(=O)/C=C/c2cccc(OC)c2)NC(=O)NC1C (stereo not drawn)	1.4	96.0	·	3.8	·	·
Cc1ccc(-c2noc(C3CCCN(C(=O)c4ccccc4)C3)n2)o1 (stereo not drawn)	4.1	90.0	112.2	7.7*	107.2*	29.5*
C=CCOc1ccc(C2NC(=S)NC3=C2CCc2ccccc23)cc1 (stereo not drawn)	-0.5	96.0	·	0.8	·	·
SMILES	AHR act	ABCB6 inh 2	STAT3 activator	FXN GAA850 act	GAA30 counter	GAA850 confirm	others
Cc1nn2c(N3CCN(C4CCCC4)CC3)cc(C(C)(C)C)nc2c1-c1ccccc1	-0.5	57.0*	98.4	2.7	·	·	ABCB6 inh CP1=104.0
Cc1oc2ccc(OS(C)(=O)=O)cc2c1C(=O)OC(C)C	2.3	97.0	101.0	1.4	·	·
CCN(CC)S(=O)(=O)c1cc(NC(=O)CSCc2c(C)noc2C)ccc1C	-0.1	96.0	·	8.4*	9.9	8.2*
CCN(CC(O)c1cccc(O)c1)C(=O)C12CC3CC(CC(C3)C1)C2 (stereo not drawn)	-0.5	95.0	·	18.9*	32.5*	22.6*
COc1cccc(CNC(=O)Cn2cc3c(n2)CCCC3)c1	6.7	101.0	106.5	15.9*	22.9*	10.0*
CCOC(=O)c1sc(N/N=C/c2ccccc2)nc1C	61.5*	93.0	110.6	7.6*	134.2*	39.9*
CCOc1ccc(-c2cc(N)n(S(=O)(=O)c3cccc4nsnc34)n2)cc1	18.6	101.0	·	0.5	·	·
COc1ccc(NC(=O)Nc2cccc(F)c2)c(OC)c1	-2.6	98.0	94.0	1.2	·	·
Cc1cc(C(=O)CSc2n[nH]c(N)n2)c(C)n1-c1ccccc1	16.9	94.0	109.6	8.9*	100.8*	28.4*
O=S(=O)(c1ccccc1)N1N=C(c2cccs2)CC1c1ccc(Br)cc1 (stereo not drawn)	7.4	93.0	100.9	-0.2	·	·
Cn1c(=O)ccc2ccccc21	·	101.0	·	-1.7	·	·
O=S(=O)(c1ccc2ccccc2c1)N1CCN(C2CCN(Cc3ccccc3)CC2)CC1	0.3	48.0*	85.9	-0.4	·	·	ABCB6 inh CP1=97.0
CC/C=C/C(=O)N1CC2(CC(c3cccc(NC(=O)COc4ccc(Cl)cc4)c3)=NO2)C[C@H]1C(N)=O (stereo partly drawn)	-0.2	102.0	·	0.8	·	·
CC(C)(C)c1ccc(Cn2nnc3c(=O)[nH]c(C4CCN(C(=O)Cc5cccs5)CC4)nc32)cc1	-1.3	68.0*	102.7	8.3*	1.9	10.0*	ABCB6 inh CP1=96.0
Cc1cc(C)cc(N=Cc2ccc([N+](=O)[O-])s2)c1	2.8	113.0	103.3	16.3*	1.4	5.8
CC1CCC(C(C)C)C(NC(=O)c2ccncc2)C1 (stereo not drawn)	·	93.0	·	·	·	·
CCC(=O)N1CCc2cc(S(=O)(=O)NCCC(=O)N3CCN(c4ccccn4)CC3)ccc21	0.7	77.0	93.0	1.2	·	·
